The source of these data is ChEMBL document CHEMBL1125306, “5,10-Methylenetetrahydro-5-deazafolic acid and analogues: synthesis and biological activities” (J Med Chem, 1992).

Structures are written as SMILES. pIC50: −log10 of the molar value. Bounds are passed on as bounds.

Assay [1] deals with T1, Thymidylate synthase (Lactobacillus casei, UniProt P00469).
T1 sequence (P00469 whole entry): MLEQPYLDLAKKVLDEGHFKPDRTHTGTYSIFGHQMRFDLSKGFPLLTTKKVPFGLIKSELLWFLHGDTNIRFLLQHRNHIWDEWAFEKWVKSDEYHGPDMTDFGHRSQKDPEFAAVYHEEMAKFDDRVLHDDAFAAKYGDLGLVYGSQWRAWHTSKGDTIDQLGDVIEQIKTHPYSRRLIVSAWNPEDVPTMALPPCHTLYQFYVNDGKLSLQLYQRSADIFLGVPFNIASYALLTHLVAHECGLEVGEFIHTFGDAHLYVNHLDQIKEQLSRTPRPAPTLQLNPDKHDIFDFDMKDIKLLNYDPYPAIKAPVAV
Nature of the assay: Compound was evaluated for the inhibition of Lactobacillus casei thymidylate synthase. Further details: species or system Lacticaseibacillus casei.

Assay [2] has as its target T2, Dihydrofolate reductase (Homo sapiens) (UniProt P00374).
T2 sequence (whole entry): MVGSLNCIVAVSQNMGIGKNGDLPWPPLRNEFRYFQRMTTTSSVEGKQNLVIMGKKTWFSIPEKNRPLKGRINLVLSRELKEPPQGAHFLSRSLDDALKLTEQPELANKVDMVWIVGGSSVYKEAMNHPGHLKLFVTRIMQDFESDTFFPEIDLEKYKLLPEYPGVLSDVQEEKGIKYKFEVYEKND
Nature of the assay: Percent inhibition against human DHFR. Particulars: concentration not given here.

Assay [3] deals with T3, Dihydrofolate reductase (Homo sapiens, UniProt P00374).
T3 sequence (P00374 whole entry): T2 sequence (whole entry)
Nature of the assay: Compound was evaluated for the inhibition of recombinant human Dihydrofolate reductase (DHFR).

In assay [4] the test system is Manca. Nature of the assay: Compound was evaluated for the inhibition of Manca human lymphoma cell growth. It counts as functional, cell-based. A digest of the protocol:
(§1)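 Manca human lymphoma cells grown in RPMI medium with 10% fetal calf serum. Growth was estimated by tetrazolium reduction.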

In assay [5] the target is Dihydrofolate reductase (Lactobacillus casei, UniProt P00381). Nature of the assay: Compound was evaluated for the inhibition of Lactobacillus casei DHFR. The arrangement: species or system Lacticaseibacillus casei.
Dihydrofolate reductase (Lactobacillus casei, UniProt P00381), sequence (P00381 whole entry): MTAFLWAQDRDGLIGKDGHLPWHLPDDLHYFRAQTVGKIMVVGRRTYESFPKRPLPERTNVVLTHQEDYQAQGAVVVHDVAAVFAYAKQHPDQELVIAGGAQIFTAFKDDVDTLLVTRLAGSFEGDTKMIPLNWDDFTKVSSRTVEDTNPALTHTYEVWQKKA
The target of assay [6] is Thymidylate synthase (Homo sapiens, UniProt P04818). Nature of the assay: Compound was evaluated for the inhibition of recombinant human thymidylate synthase.
Thymidylate synthase (Homo sapiens, UniProt P04818), sequence (P04818 whole entry): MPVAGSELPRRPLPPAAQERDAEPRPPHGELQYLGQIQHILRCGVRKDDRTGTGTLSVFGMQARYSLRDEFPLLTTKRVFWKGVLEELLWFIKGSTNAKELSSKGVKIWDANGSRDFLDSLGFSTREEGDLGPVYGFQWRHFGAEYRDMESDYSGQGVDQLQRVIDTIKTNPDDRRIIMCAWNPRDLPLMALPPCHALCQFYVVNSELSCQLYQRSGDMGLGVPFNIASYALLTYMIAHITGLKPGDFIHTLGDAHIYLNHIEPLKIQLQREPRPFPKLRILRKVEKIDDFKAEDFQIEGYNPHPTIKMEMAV
For assay [7], the system named is Manca. Nature of the assay: Compound was evaluated for the inhibition of Manca human lymphoma cell growth; no inhibition. It is filed as functional, cell-based. Put shortly:
as §1

In assay [8] the target is T3, Dihydrofolate reductase. Nature of the assay: Compound was evaluated for the inhibition of recombinant human Dihydrofolate reductase (DHFR); no inhibition.
Assay [9] has as its target GAR formyltransferase (Lactobacillus casei). Nature of the assay: Compound was evaluated for the inhibition of Glycinamide ribonucleotide formyl transferase (GAR) with formyl (6R) tetrahydrofolate as substrate.

A word on the pIC50: it is the negative decadic logarithm of the IC50, by convention in mol/L. For orientation: inhibition means the percentage by which the read-out fell short of the control. A low value points to a weak effect. For the molecule `Nc1nc(O)c2c(ncc3cn(-c4ccc(C(=O)NC(CCC(=O)O)C(=O)O)cc4)cc32)n1` (stereo not drawn), the pIC50 in [1] is below 4.00; in assay [3], below 4.10; in assay [4], 4.38. The molecule also displayed an inhibition in assay [2] of 23%.
With `Nc1nc(O)c2c(n1)NCC1CN(c3ccc(C(=O)NC(CCC(=O)O)C(=O)O)cc3)CC21` (stereo not drawn), the pIC50 in assay [5] is 5.30; in [6], below 4.40; in assay [3] it was below 4.40; in assay [7], below 4.70. This molecule yielded an inhibition in assay [2] of 34%.
Take `Cc1c2cnc3nc(N)nc(O)c3c2c(C)n1C`: the pIC50 is 4.02 in [1], below 4.02 in [8], below 4.02 in assay [9] and below 5.00 in [4].
